Reference: ChEMBL document CHEMBL1153883, “Cytotoxic, antioxidant activities and structure activity relationship of some newly synthesized terpenoidal oxaliplatin analogs” (Eur J Med Chem, 2009)

Columns and labels:
HT-29 [1] = assay: Cytotoxicity against human HT-29 cells at 50 ug/ml after 12 hrs by neutral red assay; format: functional
Summary of the method: (§1)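 HT-29 cells (Korean Cell Line Bank) were kept in DMEM with 10% FBS, penicillin and streptomycin at 37 °C under 5% CO2. Cells in 96-well plates were exposed to compounds for 12–48 h. The medium was replaced with fresh medium for neutral red uptake. Dye was extracted with 50% ethanol containing 50 mM sodium citrate (pH 4.2), and absorbance was read at 510 nm after 20 min.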

[2] = Antioxidant activity assessed as superoxide anion scavenging activity by NBT reduction method relative to Vitamin C; format: functional; set-up: concentration or dose not given beside the values
HT-29 [3] = assay: Cytotoxicity against human HT-29 cells at 50 ug/ml after 24 hrs by neutral red assay; format: functional; summary of the method: as §1
HT-29 [4] = assay: Cytotoxicity against human HT-29 cells at 100 ug/ml after 12 hrs by neutral red assay; format: functional; summary of the method: as §1
HT-29 [5] = assay: Cytotoxicity against human HT-29 cells at 150 ug/ml after 12 hrs by neutral red assay; format: functional; summary of the method: as §1
HT-29 [6] = assay: Cytotoxicity against human HT-29 cells at 100 ug/ml after 48 hrs by neutral red assay; format: functional; summary of the method: as §1
HT-29 [7] = assay: Cytotoxicity against human HT-29 cells at 50 ug/ml after 48 hrs by neutral red assay; format: functional; summary of the method: as §1
[8] = Antioxidant activity assessed as superoxide anion scavenging activity by NBT reduction method; format: functional; set-up: concentration or dose not given beside the values
Summary of the method: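 Superoxide was generated by […]xanthine oxidase. Sample in 100 mM phosphate buffer (pH ~7.0) with xanthine oxidase (1.65 × 10^-2 units/ml) and NBT at 25 °C. The reaction was started by adding xanthine and followed by NBT reduction absorbance. Scavenging % was calculated from the absorbance increase with sample versus without sample (control).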

HT-29 [9] = assay: Cytotoxicity against human HT-29 cells at 100 ug/ml after 24 hrs by neutral red assay; format: functional; summary of the method: as §1
[10] = Acute toxicity in Albino rat; format: organism-based; details: in vivo
HT-29 [11] = assay: Cytotoxicity against human HT-29 cells at 150 ug/ml after 24 hrs by neutral red assay; format: functional; summary of the method: as §1

Structure (SMILES)	Activity (HT-29 [1])	Activity [2]	Activity (HT-29 [3])	Activity (HT-29 [4])	Activity (HT-29 [5])	Activity (HT-29 [6])	Activity (HT-29 [7])	Activity [8]	Activity (HT-29 [9])	LD50 [10]	Activity (HT-29 [11])
COC(=O)[C@@]1(C)CC[C@]2(C)CC[C@]3(C)C(=CC(=O)[C@@H]4[C@@]5(C)C[C@H](O)[C@@H](O)C(C)(C)[C@@H]5CC[C@]43C)[C@@H]2C1	19%	1.45%	21%	39%	40%	42%	33%	65.1%	41%	793 mg/kg	52%
COC(=O)[C@@]1(C)CC[C@]2(C)CC[C@]3(C)C(=CC(=O)[C@@H]4[C@@]5(C)C[C@H](N=[N+]=[N-])[C@@H](N=[N+]=[N-])C(C)(C)[C@@H]5CC[C@]43C)[C@@H]2C1	29%	1.51%	31%	42%	55%	52%	36%	68.1%	46%	898 mg/kg	60%
C[C@H]1[C@H](C)CC[C@]2(C(=O)O)CC[C@]3(C)C(=CC[C@@H]4[C@@]5(C)C[C@@H](O)[C@H](O)C(C)(C)[C@@H]5CC[C@]43C)[C@H]12 [COROSOLIC ACID]	–	–	–	–	–	–	–	–	–	816 mg/kg	–
O=C1O[C@H]([C@@H](O)CO)C(O)=C1O	–	1%	–	–	–	–	–	45%	–	–	–
COC(=O)[C@@]1(C)CC[C@]2(C)CC[C@]3(C)C(=CC(=O)[C@@H]4[C@@]5(C)C[C@H](N)[C@@H](N)C(C)(C)[C@@H]5CC[C@]43C)[C@@H]2C1	40%	1.56%	43%	48%	65%	58%	45%	70.1%	50%	893 mg/kg	70%
CC1(C)[C@H](O)[C@@H](O)C[C@]2(C)[C@H]3C(=O)C=C4[C@@H]5C[C@@](C)(C(=O)O)CC[C@]5(C)CC[C@@]4(C)[C@]3(C)CC[C@@H]12	–	–	–	–	–	–	–	–	–	656 mg/kg	–
COC(=O)[C@]12CC[C@@H](C)[C@H](C)[C@H]1C1=CC[C@@H]3[C@@]4(C)C[C@@H](O)[C@H](O)C(C)(C)[C@@H]4CC[C@@]3(C)[C@]1(C)CC2 [COROSOLIC ACID METHYL ESTER]	22%	1.51%	29%	40%	53%	50%	35%	68%	44%	818 mg/kg	58%
COC(=O)[C@]12CC[C@@H](C)[C@H](C)[C@H]1C1=CC[C@@H]3[C@@]4(C)C[C@@H](N)[C@H](N)C(C)(C)[C@@H]4CC[C@@]3(C)[C@]1(C)CC2	44%	1.65%	47%	56%	70%	62%	50%	74.2%	60%	836 mg/kg	75%
COC(=O)[C@]12CC[C@@H](C)[C@H](C)[C@H]1C1=CC[C@@H]3[C@@]4(C)C[C@@H](N=[N+]=[N-])[C@H](N=[N+]=[N-])C(C)(C)[C@@H]4CC[C@@]3(C)[C@]1(C)CC2	33%	1.54%	35%	44%	61%	55%	40%	69.1%	48%	825 mg/kg	66%
